Measurements gathered from unrelated publications.
Lines come from different studies, so protocols differ.

Cc1cccc(N2CCN(c3nc(-c4ccccn4)nc4ccccc34)CC2)n1
microsomal CLint (metabolic stability; human, liver microsomes): 165 µL/min/mg

OC[C@H]1O[C@@H](c2ccc(Cl)c(Cc3ccc(O[C@H]4CCOC4)cc3)c2)[C@H](O)[C@@H](O)[C@@H]1O
renal clearance (human, urine; oral, 100 mg, single dose): 15 mL/min

Cc1ccc(C(=O)N(CCCN)[C@@H](c2oc3cc(Cl)ccc3c(=O)c2Cc2ccccc2)C(C)C)cc1
clearance (human, plasma; intravenous, 6 mg/m², single dose, patients, infusion): 23.6 mL/min

c1ccc(-c2nc(N3CCN(c4ccccn4)CC3)c3ccccc3n2)nc1
microsomal CLint (metabolic stability; human, liver microsomes): 79 µL/min/mg

CCNCCCNC/C=C\CNCCCNCC
clearance (human, plasma; intravenous, 100 mg, patients, infusion): 5510 mL/min

Cn1nccc1-c1nc(N2CCC(c3ccccn3)C2)c2ccccc2n1 (stereo not drawn)
microsomal CLint (metabolic stability; human, liver microsomes): 59 µL/min/mg

COc1cc(C(=O)NC2CCN(C)CC2)c(F)cc1Nc1ncc(C(F)(F)F)c(Oc2cccc3c2C(=O)N(C)C3)n1
CL/F (human, plasma; oral, 300 mg, multiple doses, once daily, patients): 6.42 L/h

c1ccc(-c2nc(N3CCC(c4ccccn4)C3)c3ccccc3n2)cc1 (stereo not drawn)
microsomal CLint (metabolic stability; human, liver microsomes): 182 µL/min/mg

CN(c1ccc(F)cc1)c1c(-c2ccc(F)cn2)nc2ccccn12
hepatocyte CLint (metabolic stability; rat, hepatocytes): > 300 µL/min/10⁶ cells

CS(=O)(=O)CCC#N
CL/F (human, plasma; oral, 300 mg, single dose, fasted): 0.217 mL/min/kg

COc1ccc2nc(-c3cc(N(C)C)ccn3)c(N(C)c3ccc(F)cc3)n2c1
hepatocyte CLint (metabolic stability; rat, hepatocytes): > 300 µL/min/10⁶ cells

OC[C@H]1O[C@@H](c2ccc(Cl)c(Cc3ccc(O[C@H]4CCOC4)cc3)c2)[C@H](O)[C@@H](O)[C@@H]1O
CL/F (human, plasma; oral, multiple doses, steady state): 8.99 L/h

Fc1ccc(Nc2c(-c3ncccc3F)nc3ccccn23)cc1
hepatocyte CLint (metabolic stability; rat, hepatocytes): 100 µL/min/10⁶ cells

C[C@H](C(=O)N[C@@H]1COc2ccccc2[C@H]1S(C)(=O)=O)c1ccc(F)cc1
microsomal CLint (metabolic stability; rat, liver microsomes; 1 µM): 55 µL/min/mg

COc1ccn2c(Nc3ccccc3F)c(-c3ccncn3)nc2c1
hepatocyte CLint (metabolic stability; rat, hepatocytes): 170 µL/min/10⁶ cells

c1ccc(-c2nc(N3CCc4ncccc4C3)c3ccccc3n2)nc1
microsomal CLint (metabolic stability; human, liver microsomes): 71 µL/min/mg

CCOC(=O)C1=C(C)N/C(=C/c2cc(C)n(-c3ccc(N4CCOCC4)cc3)c2C)C1=O
chromatographic logD (HPLC; pH 7.4): 2.8

COc1cccc(-c2nc3ccccn3c2Nc2ccc(F)cc2)n1
hepatocyte CLint (metabolic stability; rat, hepatocytes): > 300 µL/min/10⁶ cells

c1cnc2ccc(Nc3nc(NC4CC4)c4nc[nH]c4n3)cc2c1
CL/F (human, plasma; oral, 400 mg/m², patients): 115 L/h

c1ccc(-c2nc(N3CCCCCC3)c3ccccc3n2)nc1
microsomal CLint (metabolic stability; human, liver microsomes): 190 µL/min/mg

COc1ccc2nc(-c3ccccn3)c(N(C)c3ccc(F)cc3)n2c1
hepatocyte CLint (metabolic stability; rat, hepatocytes): > 300 µL/min/10⁶ cells

c1ccc(-c2nc(N3CCCC3c3ccccn3)c3ccccc3n2)nc1 (stereo not drawn)
microsomal CLint (metabolic stability; human, liver microsomes): 62 µL/min/mg

Fc1ccc(Nc2c(-c3cc(Cl)ccn3)nc3ccccn23)cc1
hepatocyte CLint (metabolic stability; rat, hepatocytes): > 300 µL/min/10⁶ cells

COc1ccc(Nc2nc(-c3ccccn3)nc3ccccc23)cc1
microsomal CLint (metabolic stability; human, liver microsomes): 73 µL/min/mg

Cn1cnc(-c2nc3ccccn3c2Nc2ccc(F)cc2)c1
hepatocyte CLint (metabolic stability; rat, hepatocytes): 14 µL/min/10⁶ cells

CCOC(=O)C1=C(C)N/C(=C/c2cc(C)n(Cc3ccc(C(F)(F)F)cc3)c2C)C1=O
chromatographic logD (HPLC; pH 7.4): 3.5

Cc1c(C(=O)NN2CCCCC2)nc(-c2ccc(Cl)cc2Cl)n1-c1ccc(OCc2ccccc2)cc1
logD (shake flask; aqueous buffer; pH 7.4): > 5.3
